In ChEMBL document CHEMBL2321795, “Solubility-driven optimization of (pyridin-3-yl) benzoxazinyl-oxazolidinones leading to a promising antibacterial agent” (J Med Chem, 2013):
Converted amounts (≈) assume the structure as drawn.

Legend:
Assay type in all cases: functional
Enterococcus faecalis [1] = test: Antibacterial activity against Enterococcus faecalis after 16 hrs by NCCLS agar dilution method
Procedure, shortened: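 Agar dilution MIC per NCCLS, 6 E. faecalis strains. Stock was 320 μg/mL in 50% water/DMSO, serially 2-fold diluted in sterile water, then 10-fold into Mueller–Hinton agar to give 16–0.03125 μg/mL final. Inocula came from MH broth cultures grown 8 h at 35 °C, adjusted to 0.5 McFarland and spotted by multipoint inoculator. Plates were read after 16 h at 35 °C.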

Streptococcus pneumoniae = test: Antibacterial activity against penicillin-resistant Streptococcus pneumoniae after 16 hrs by NCCLS agar dilution method
Procedure, shortened: (§1)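 Agar dilution MIC. Stocks were 320 μg/mL in 50% aqueous DMSO, 2-fold serially diluted in sterile water, then diluted 10-fold into Mueller–Hinton agar to give 16–0.03125 μg/mL final. Organisms were grown in MH broth at 35 °C for 8 h and adjusted to 0.5 McFarland. They were spotted onto drug-containing plates with a multipoint inoculator and incubated at 35 °C for 16 h. Linezolid was the positive control.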

[2] = test system: Staphylococcus epidermidis; test: Antibacterial activity against methicillin-sensitive Staphylococcus epidermidis after 16 hrs by NCCLS agar dilution method; procedure, shortened: as §1
Staphylococcus aureus [3] = test: Antibacterial activity against methicillin-resistant Staphylococcus aureus after 16 hrs by NCCLS agar dilution method; procedure, shortened: as §1
[4] = test system: Staphylococcus epidermidis; test: Antibacterial activity against methicillin-resistant Staphylococcus epidermidis after 16 hrs by NCCLS agar dilution method; procedure, shortened: as §1
Staphylococcus aureus [5] = test: Antibacterial activity against methicillin-sensitive Staphylococcus aureus after 16 hrs by NCCLS agar dilution method; procedure, shortened: as §1
Staphylococcus aureus [6] = test: Antibacterial activity against Staphylococcus aureus ATCC 29213 after 16 hrs by NCCLS agar dilution method; details: ATCC 29213, 16 h; procedure, shortened: as §1
Enterococcus faecium = test: Antibacterial activity against linezolid-resistant Enterococcus faecium after 16 hrs by NCCLS agar dilution method; procedure, shortened: as §1
[7] = test system: Staphylococcus epidermidis; test: Antibacterial activity against linezolid-resistant Staphylococcus epidermidis after 16 hrs by NCCLS agar dilution method; procedure, shortened: as §1
Enterococcus faecalis [8] = test: Antibacterial activity against linezolid-resistant Enterococcus faecalis after 16 hrs by NCCLS agar dilution method; procedure, shortened: as §1
Staphylococcus aureus [9] = test: Antibacterial activity against linezolid-resistant Staphylococcus aureus after 16 hrs by NCCLS agar dilution method; procedure, shortened: as §1

SMILES	MIC (Enterococcus faecalis [1]) [µg/mL]	MIC (Streptococcus pneumoniae) [µg/mL]	MIC [2] [µg/mL]	MIC (Staphylococcus aureus [3]) [µg/mL]	MIC [4] [µg/mL]	MIC (Staphylococcus aureus [5]) [µg/mL]	MIC (Staphylococcus aureus [6]) [µg/mL]	MIC (Enterococcus faecium) [µg/mL]	MIC [7] [µg/mL]	MIC (Enterococcus faecalis [8]) [µg/mL]	MIC (Staphylococcus aureus [9]) [µg/mL]
Cc1cc(C#N)ncc1-c1ccc2c(c1)OC[C@H]1[C@H](CO)OC(=O)N21	4 (≈ 11.9 µM)	1 (≈ 2.96 µM)	0.25 (≈ 0.741 µM)	0.25 (≈ 0.741 µM)	0.25 (≈ 0.741 µM)	0.25 (≈ 0.741 µM)	–	–	–	–	–
O=C1COCCN1c1ccc(-c2ccc3c(c2)OC[C@H]2[C@H](CO)OC(=O)N32)cn1	2 (≈ 5.03 µM)	2 (≈ 5.03 µM)	2 (≈ 5.03 µM)	1 (≈ 2.52 µM)	2 (≈ 5.03 µM)	2 (≈ 5.03 µM)	–	–	–	–	–
N#Cc1ccc(-c2ccc3c(c2)OC[C@H]2[C@H](CN)OC(=O)N32)cn1	> 16	> 16	> 16	–	–	> 16	–	–	–	–	–
CN1CCC(Oc2ccc(-c3ccc4c(c3)OC[C@H]3[C@H](CO)OC(=O)N43)cn2)CC1	> 32	16 (≈ 38.9 µM)	4 (≈ 9.72 µM)	4 (≈ 9.72 µM)	8 (≈ 19.4 µM)	4 (≈ 9.72 µM)	–	–	–	–	–
CCO/N=C(\C)c1ccc(-c2ccc3c(c2)OC[C@H]2[C@H](CO)OC(=O)N32)cn1	> 32	> 32	> 32	–	–	> 32	–	–	–	–	–
Cn1nnc(-c2ccc(-c3ccc4c(c3)OC[C@H]3[C@H](CO)OC(=O)N43)cn2)n1	4 (≈ 10.5 µM)	1 (≈ 2.63 µM)	1 (≈ 2.63 µM)	1 (≈ 2.63 µM)	1 (≈ 2.63 µM)	1 (≈ 2.63 µM)	–	–	–	–	–
Cn1nnc(-c2ccc(-c3ccc(N4C[C@H](CO)OC4=O)cc3F)cn2)n1 [TEDIZOLID]	–	–	–	–	–	–	0.25 (≈ 0.675 µM)	2 (≈ 5.4 µM)	2 (≈ 5.4 µM)	2 (≈ 5.4 µM)	8 (≈ 21.6 µM)
O=C1O[C@@H](CO)[C@@H]2COc3cc(-c4ccc(Cn5cncn5)nc4)ccc3N12	1 (≈ 2.64 µM)	0.5 (≈ 1.32 µM)	0.5 (≈ 1.32 µM)	0.5 (≈ 1.32 µM)	0.5 (≈ 1.32 µM)	0.5 (≈ 1.32 µM)	1 (≈ 2.64 µM)	8 (≈ 21.1 µM)	8 (≈ 21.1 µM)	8 (≈ 21.1 µM)	16 (≈ 42.2 µM)
CN1CCC[C@H]2CN(c3ccc(-c4ccc5c(c4)OC[C@H]4[C@H](CO)OC(=O)N54)cn3)C[C@H]21	> 32	> 32	4 (≈ 9.16 µM)	8 (≈ 18.3 µM)	8 (≈ 18.3 µM)	8 (≈ 18.3 µM)	–	–	–	–	–
CC(=O)N1CCN(c2ccc(-c3ccc4c(c3)OC[C@H]3[C@H](CO)OC(=O)N43)cn2)C1=O	4 (≈ 9.42 µM)	8 (≈ 18.8 µM)	4 (≈ 9.42 µM)	4 (≈ 9.42 µM)	8 (≈ 18.8 µM)	8 (≈ 18.8 µM)	–	–	–	–	–
NCC1CN(c2ccc(-c3ccc4c(c3)OC[C@H]3[C@H](CO)OC(=O)N43)cn2)C(=O)O1 (stereo partly drawn)	1 (≈ 2.42 µM)	2 (≈ 4.85 µM)	0.5 (≈ 1.21 µM)	1 (≈ 2.42 µM)	2 (≈ 4.85 µM)	1 (≈ 2.42 µM)	–	–	–	–	–
C[C@@H](O)C(O)c1ccc(-c2ccc3c(c2)OC[C@H]2[C@H](CO)OC(=O)N32)cn1 (stereo partly drawn)	4 (≈ 10.7 µM)	2 (≈ 5.37 µM)	1 (≈ 2.69 µM)	2 (≈ 5.37 µM)	1 (≈ 2.69 µM)	2 (≈ 5.37 µM)	–	–	–	–	–
CC(C)N1CCN(c2ccc(-c3ccc4c(c3)OC[C@H]3[C@H](CO)OC(=O)N43)cn2)C1=O	8 (≈ 18.8 µM)	4 (≈ 9.42 µM)	2 (≈ 4.71 µM)	2 (≈ 4.71 µM)	4 (≈ 9.42 µM)	4 (≈ 9.42 µM)	–	–	–	–	–
CC(C)N1CC(c2ccc(-c3ccc4c(c3)OC[C@H]3[C@H](CO)OC(=O)N43)cn2)OC1=O (stereo partly drawn)	1 (≈ 2.35 µM)	2 (≈ 4.7 µM)	1 (≈ 2.35 µM)	1 (≈ 2.35 µM)	2 (≈ 4.7 µM)	1 (≈ 2.35 µM)	–	–	–	–	–
CN1CC(c2ccc(-c3ccc4c(c3)OC[C@H]3[C@H](CO)OC(=O)N43)cn2)OC1=O (stereo partly drawn)	1 (≈ 2.52 µM)	1 (≈ 2.52 µM)	0.25 (≈ 0.629 µM)	0.5 (≈ 1.26 µM)	0.5 (≈ 1.26 µM)	0.5 (≈ 1.26 µM)	–	–	–	–	–
O=C1O[C@@H](CO)[C@@H]2COc3cc(-c4ccc(C5(O)CCCC5)nc4)ccc3N12	2 (≈ 5.23 µM)	2 (≈ 5.23 µM)	1 (≈ 2.61 µM)	1 (≈ 2.61 µM)	1 (≈ 2.61 µM)	2 (≈ 5.23 µM)	–	–	–	–	–
O=C1O[C@@H](CO)[C@@H]2COc3cc(-c4ccc(CO)nc4)ccc3N12	4 (≈ 12.2 µM)	2 (≈ 6.09 µM)	0.5 (≈ 1.52 µM)	1 (≈ 3.05 µM)	0.5 (≈ 1.52 µM)	1 (≈ 3.05 µM)	–	–	–	–	–
CN1CCN(c2ccc(-c3ccc4c(c3)OC[C@H]3[C@H](CO)OC(=O)N43)cn2)CC1	2 (≈ 5.04 µM)	4 (≈ 10.1 µM)	2 (≈ 5.04 µM)	4 (≈ 10.1 µM)	4 (≈ 10.1 µM)	2 (≈ 5.04 µM)	–	–	–	–	–
